Calls of active or inactive are those of the source. The calls are words filed in the database; no cut-off is given here.

Usually IC50 stands for the concentration needed to halve the response being measured. Read a high IC50 as a need for much substance.

Assay [1] concerns the target T1, Proteasome Macropain subunit MB1 (Homo sapiens) (UniProt P28074).
T1 sequence (whole entry): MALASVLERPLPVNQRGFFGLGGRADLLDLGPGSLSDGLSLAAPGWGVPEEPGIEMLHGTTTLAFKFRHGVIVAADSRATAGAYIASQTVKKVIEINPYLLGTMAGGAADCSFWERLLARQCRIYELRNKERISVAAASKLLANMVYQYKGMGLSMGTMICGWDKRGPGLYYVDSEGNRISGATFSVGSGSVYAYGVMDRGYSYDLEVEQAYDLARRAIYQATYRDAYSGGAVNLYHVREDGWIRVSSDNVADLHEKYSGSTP
Description: (§1) Inhibition of catalytic activity of constitutive proteasome 20s subunit beta5 in human Raji cells incubated for 1 hr by BODIPY(TMR)-NC-005-VS probe based competitive activity based protein profiling assay. The class given is cell-based.

For assay [2], the target named is T2, Proteasome Macropain subunit MB1 (Homo sapiens, UniProt P28074).
T2 sequence (P28074 whole entry): T1 sequence (whole entry)
Described as §1. Type of assay: cell-based.

Assay [3] concerns the target Proteasome Macropain subunit (Homo sapiens) (UniProt P49721). Description: Inhibition of catalytic activity of constitutive proteasome 20s subunit beta2 in human Raji cells incubated for 1 hr by BODIPY(FL)-LU-112 probe based competitive activity based protein profiling assay. The class given is cell-based.
Assay [4] concerns the target Proteasome subunit beta type-9 (β1i, LMP2) (Homo sapiens) (UniProt P28065). Description: Inhibition of catalytic activity of immunoproteasome 20s subunit beta1 in human Raji cells incubated for 1 hr by Cy5-NC-001 probe based competitive activity based protein profiling assay.
Assay [5] has as its target T3, Proteasome component C5 (Homo sapiens) (UniProt P20618).
T3 sequence (whole entry): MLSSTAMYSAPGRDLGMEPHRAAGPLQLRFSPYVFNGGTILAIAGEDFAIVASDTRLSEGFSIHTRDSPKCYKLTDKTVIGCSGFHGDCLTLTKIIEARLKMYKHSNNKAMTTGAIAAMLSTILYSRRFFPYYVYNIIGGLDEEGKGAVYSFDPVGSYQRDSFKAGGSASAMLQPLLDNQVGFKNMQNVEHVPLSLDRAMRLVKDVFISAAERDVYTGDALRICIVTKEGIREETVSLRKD
Description: Inhibition of catalytic activity of constitutive proteasome 20s subunit beta1 in human Raji cells incubated for 1 hr by Cy5-NC-001 probe based competitive activity based protein profiling assay. Type of assay: cell-based.

The target in assay [6] is Proteasome subunit beta type-8 (β5i, LMP7) (Homo sapiens) (UniProt P28062). Description: Inhibition of catalytic activity of immunoproteasome 20s subunit beta5 in human Raji cells incubated for 1 hr by BODIPY(TMR)-NC-005-VS probe based competitive activity based protein profiling assay.
The target in assay [7] is T1, Proteasome Macropain subunit MB1 (Homo sapiens). Description: Inhibition of catalytic activity of immunoproteasome 20s subunit beta5/constitutive 20s subunit beta5 in human AMO1 cells assessed as accumulation of ubiquitinated-GFP at 3 uM after 1 hr by FACS analysis. The class given is cell-based. Put shortly: (§2)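 AMO-1 myeloma clone stably expressing Ub-G76V-GFP (G418-selected). 5x10⁵ cells pulsed 1 h at 37 °C with inhibitor, washed with PBS, then chased 12 h in inhibitor-free medium (37 °C, 5% CO₂). GFP median fluorescence intensity read by flow cytometry in FITC channel.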
A general note: A flow cytometer gives signals particle by particle.

The target of assay [8] is T2, Proteasome Macropain subunit MB1. Nature of the assay: (§3) Inhibition of catalytic activity of constitutive proteasome 20s subunit beta5 in human RPMI8226 cells incubated for 1 hr by BODIPY(TMR)-NC-005-VS probe based competitive activity based protein profiling assay. Type of assay: cell-based. Summed up: (§4)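 Live RPMI-8226 cells ((5-8)x10⁵ cells/mL; RPMI-1640, 10% FCS, GlutaMAX, pen/strep, 5% CO₂) exposed to inhibitor 1 h at 37 °C. Cells washed with PBS and lysed in digitonin/ATP buffer on ice 1 h. Lysates then labelled 1 h with the ABP cocktail and run on SDS-PAGE. In-gel fluorescence bands were normalized to mock and corrected for loading by Coomassie. IC50 from mean of three independent experiments.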

Assay [9] concerns the target T1, Proteasome Macropain subunit MB1 (Homo sapiens). Nature of the assay: Inhibition of catalytic activity of immunoproteasome 20s subunit beta5/constitutive 20s subunit beta5 in human AMO1 cells assessed as accumulation of ubiquitinated-GFP at 100 uM after 1 hr by FACS analysis. Type of assay: cell-based. Summed up: as §2
Another assay is filed under the species Homo sapiens. Nature of the assay: Selectivity ratio of IC50 for immunoproteasome 20s subunit beta5 in human Raji cells to IC50 for constitutive proteasome 20s subunit beta5 in human Raji cells. The class given is cell-based. Summed up: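 Initial screen in Raji cell extracts. Inhibitor at 0.01, 0.1, 1.0 and 10.0 µM final for 1 h at 37 °C, then ABP cocktail 1 h. In-gel fluorescence of β5c/β5i bands normalized to mock-treated extract, giving residual activity. Run once. IC50s from this screen feed the β5i/β5c ratio.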

The target of assay [10] is Proteasome subunit beta type-9 (β1i, LMP2) (Homo sapiens) (UniProt P28065). Nature of the assay: Inhibition of catalytic activity of immunoproteasome 20s subunit beta1 in human RPMI8226 cells incubated for 1 hr by Cy5-NC-001 probe based competitive activity based protein profiling assay.
Assay [11] concerns the target T3, Proteasome component C5 (Homo sapiens). Description: Inhibition of catalytic activity of constitutive proteasome 20s subunit beta1 in human RPMI8226 cells incubated for 1 hr by Cy5-NC-001 probe based competitive activity based protein profiling assay. The class given is cell-based. Summed up: as §4
The target of assay [12] is Proteasome subunit beta type-8 (β5i, LMP7) (Homo sapiens) (UniProt P28062). Description: Inhibition of catalytic activity of immunoproteasome 20s subunit beta5 in human RPMI8226 cells incubated for 1 hr by BODIPY(TMR)-NC-005-VS probe based competitive activity based protein profiling assay.
The target in assay [13] is T1, Proteasome Macropain subunit MB1 (Homo sapiens). The description is as §3. The class given is cell-based. Put shortly: as §4
Assay [14] concerns the target Proteasome Macropain subunit (Homo sapiens) (UniProt P49721). Description: Inhibition of catalytic activity of constitutive proteasome 20s subunit beta2 in human RPMI8226 cells incubated for 1 hr by BODIPY(FL)-LU-112 probe based competitive activity based protein profiling assay. Type of assay: cell-based. Put shortly:
as §4

Regarding `COC1CCC(C[C@H](NC(=O)[C@H](Cc2ccccc2)N=[N+]=[N-])C(=O)N[C@@H](Cc2ccccc2)C(=O)N[C@@H](CC(C)C)C(=O)[C@@]2(C)CO2)CC1` (stereo not given in full), the pIC50(app) in assay [1] was 8.68; in assay [3] it was 7.18; in assay [4], 6.05; in [5], below 4; in [6], 7.67. The concentration for half-maximal inhibition (IC50) in [2] was 2.1 nM.
As to `CC(C)C[C@H](NC(=O)[C@H](Cc1ccccc1)NC(=O)[C@H](CCc1ccccc1)NC(=O)[C@H](Cc1ccccc1)N=[N+]=[N-])C(=O)[C@@]1(C)CO1`, the pIC50(app) in [1] is 8.53; in assay [3], 7.22; in assay [4] it was 6.79; in assay [5], below 4; in [6], 8.29. The same compound registered a half-maximal inhibitory concentration (IC50) in assay [2] of 3 nM.
On to `COc1ccc(C[C@H](NC(=O)Cc2ccc3ccccc3c2)C(=O)N[C@@H](Cc2ccccc2)C(=O)N[C@@H](CC(C)C)C(=O)[C@@]2(C)CO2)cc1`, for which the inhibition result in assay [7] is “Active”.
Regarding `CC(C)C[C@H](NC(=O)CN1CCOCC1)C(=O)N[C@@H](C[C@H]1CC[C@H](C2CCCCC2)CC1)C(=O)N[C@@H](Cc1ccccc1)C(=O)N[C@@H](C)C(=O)[C@@]1(C)CO1`, the IC50 in [2] is 28 nM; in assay [8], 274 nM. The inhibition entry in [9] was “Active”. Moreover, the Ratio IC50 in the assay listed under Homo sapiens is 814.
For `C[C@H](NC(=O)[C@H](Cc1ccccc1)NC(=O)[C@H](C[C@H]1CC[C@H](C2CCCCC2)CC1)NC(=O)[C@H](Cc1ccccc1)N=[N+]=[N-])C(=O)[C@@]1(C)CO1`, the inhibition entry in assay [10], in assay [11], in assay [12], in [13] and in [14] was “inactive” in each case. This compound had an IC50 in [2] of 4.9 nM.
With `CC(C)C[C@H](NC(=O)[C@H](Cc1ccccc1)NC(=O)[C@H](CC1CCC(C)CC1)NC(=O)[C@H](Cc1ccccc1)N=[N+]=[N-])C(=O)[C@@]1(C)CO1` (stereo not given in full), the pIC50(app) was 8.7 in assay [1]; 7.34 in [3]; below 4 in assay [4]; below 4 in [5]; 7.96 in assay [6]. The IC50 in [2] was 2 nM.
`COc1ccc(C[C@H](NC(=O)[C@H](Cc2ccccc2)N=[N+]=[N-])C(=O)N[C@@H](Cc2ccccc2)C(=O)N[C@@H](CC(C)C)C(=O)[C@@]2(C)CO2)cc1`: the pIC50(app) in assay [1] turned out to be 8.68; in assay [3] it was 6.95; in assay [4], 6.88; in [5], 6.75; in assay [6], 8.11. In [2], this compound had an IC50 of 2.1 nM.
